Reference: ChEMBL document CHEMBL3877264, “Quinolidene-rhodanine conjugates: Facile synthesis and biological evaluation” (Eur J Med Chem, 2017)
≈ marks a conversion by molar mass, not a printed value.

Experiments:
[1] = system: Mycobacterium tuberculosis; assay: Growth inhibition of Mycobacterium bovis BCG ATCC 35743 at active stage at 100 ug/ml measured after 8 days by nitrate reductase dye based two fold dilution method relative to control; assay type: functional; details: BCG str. ATCC 35743, 192 h, read-out: GI
[2] = system: Mycobacterium tuberculosis; assay: Growth inhibition of Mycobacterium tuberculosis H37Ra ATCC 25177 at dormant stage at 25 ug/ml measured after 12 days by XTT dye based two fold dilution method relative to control; assay type: functional; details: H37Ra ATCC 25177, 288 h, read-out: GI
Outline: (§1)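 MTB H37Ra was grown in Dubos medium, then exposed in Mycobacterium pheli minimal medium (pH 6.6) to compounds dissolved in DMSO. The assay ended on day 8 (active) or day 12 (dormant). Viable cells were measured by XTT reduction menadione assay at 470 nm, blank-corrected, relative to vehicle control. Triplicates were expressed as mean ± SD. MIC came from dose-response curves.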

[3] = Cytotoxicity against human A549 cells assessed as growth inhibition at 100 ug/ml measured after 48 hrs by MTT assay relative to control; assay type: toxicity, cell-based; details: read-out: GI
Pseudomonas fluorescens = assay: Antibacterial activity against Pseudomonas fluorescens NCIM 2036 measured after 8 hrs; assay type: functional; details: NCIM 2036, 8 h
Outline: (§2)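 Bacteria grown in LB at 37 °C and 180 rpm to OD 1. Compounds added to wells, then 0.1% inoculum of 1 OD culture (620 nm). Growth read as OD at 620 nm after 8 h for gram-negative and after 12 h for gram-positive strains.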

[4] = Cytotoxicity against human HeLa cells measured after 48 hrs by MTT assay; assay type: toxicity, cell-based
[5] = system: Mycobacterium tuberculosis; assay: Growth inhibition of Mycobacterium bovis BCG ATCC 35743 at dormant stage at 10 ug/ml measured after 12 days by nitrate reductase dye based two fold dilution method relative to control; assay type: functional; details: BCG str. ATCC 35743, 288 h, read-out: GI
Outline: (§3)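 M. bovis BCG was grown in Dubos medium and assayed in Mycobacterium pheli minimal medium (pH 6.6), with compounds from DMSO stocks. Incubation lasted 8 days for active and 12 days for dormant cultures. Viability was read by nitrate reductase at 540 nm against cell-free blanks, with vehicle set as 100% growth. Primary screen was at 30, 10 and 3 µg/ml, in triplicate, mean ± SD. MIC was taken from dose-response curves.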

[6] = Cytotoxicity against human PANC1 cells assessed as growth inhibition at 100 ug/ml measured after 48 hrs by MTT assay relative to control; assay type: toxicity, cell-based, PANC-1; details: read-out: GI
Candida albicans = assay: Antifungal activity against Candida albicans NCIM 3471 by standard agar method; assay type: functional
Outline: (§4)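 MICs determined by standard agar method; DMSO as solvent control.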

[7] = Cytotoxicity against […]-differentiated human THP1 cells measured after 48 hrs by MTT assay; assay type: toxicity, cell-based, THP-1
Outline: (§5)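 MTT assay with 48 h compound exposure. THP-1 macrophages made by 24 h PMA treatment. Each concentration tested in triplicate in one experiment. % cytotoxicity = (control−test)/(control−blank)×100, with control = cells + DMSO and blank = medium without cells. IC50 from % survival versus concentration plots.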

[8] = system: Mycobacterium tuberculosis; assay: Growth inhibition of Mycobacterium bovis BCG ATCC 35743 at dormant stage at 30 ug/ml measured after 12 days by nitrate reductase dye based two fold dilution method relative to control; assay type: functional; details: BCG str. ATCC 35743, 288 h, read-out: GI; outline: as §3
[9] = system: Mycobacterium tuberculosis; assay: Growth inhibition of Mycobacterium tuberculosis H37Ra ATCC 25177 at dormant stage at 100 ug/ml measured after 12 days by XTT dye based two fold dilution method relative to control; assay type: functional; details: H37Ra ATCC 25177, 288 h, read-out: GI; outline: as §1
[10] = system: Mycobacterium tuberculosis; assay: Growth inhibition of Mycobacterium bovis BCG ATCC 35743 at dormant stage at 50 ug/ml measured after 12 days by nitrate reductase dye based two fold dilution method relative to control; assay type: functional; details: BCG str. ATCC 35743, 288 h, read-out: GI; outline: as §3
[11] = system: Mycobacterium tuberculosis; assay: Growth inhibition of Mycobacterium bovis BCG ATCC 35743 at active stage at 3.13 ug/ml measured after 8 days by nitrate reductase dye based two fold dilution method relative to control; assay type: functional; details: BCG str. ATCC 35743, 192 h, read-out: GI; outline: as §3
[12] = system: Mycobacterium tuberculosis; assay: Growth inhibition of Mycobacterium bovis BCG ATCC 35743 at dormant stage at 12.5 ug/ml measured after 12 days by nitrate reductase dye based two fold dilution method relative to control; assay type: functional; details: BCG str. ATCC 35743, 288 h, read-out: GI
[13] = system: Mycobacterium tuberculosis; assay: Growth inhibition of Mycobacterium bovis BCG ATCC 35743 at active stage at 1.56 ug/ml measured after 8 days by nitrate reductase dye based two fold dilution method relative to control; assay type: functional; details: BCG str. ATCC 35743, 192 h, read-out: GI; outline: as §3
[14] = system: Mycobacterium tuberculosis; assay: Growth inhibition of Mycobacterium tuberculosis H37Ra ATCC 25177 at active stage at 3.13 ug/ml measured after 8 days by XTT dye based two fold dilution method relative to control; assay type: functional; details: H37Ra ATCC 25177, 192 h, read-out: GI; outline: as §1
[15] = system: Mycobacterium tuberculosis; assay: Growth inhibition of Mycobacterium bovis BCG ATCC 35743 at active stage at 0.78 ug/ml measured after 8 days by nitrate reductase dye based two fold dilution method relative to control; assay type: functional; details: BCG str. ATCC 35743, 192 h, read-out: GI; outline: as §3
[16] = Antifungal activity against Cryptococcus neoformans NCIM 576 by standard agar method; assay type: functional; outline: as §4
Escherichia coli = assay: Growth inhibition of Escherichia coli NCIM 2688 at 30 ug/ml measured after 8 hrs relative to control; assay type: functional; details: NCIM 2688, 8 h, read-out: GI; outline: as §2
[17] = Cytotoxicity against […]-differentiated human THP1 cells assessed as growth inhibition at 100 ug/ml measured after 48 hrs by MTT assay relative to control; assay type: toxicity, cell-based, THP-1; details: read-out: GI; outline: as §5
[18] = system: Mycobacterium tuberculosis; assay: Growth inhibition of Mycobacterium bovis BCG ATCC 35743 at dormant stage at 3 ug/ml measured after 12 days by nitrate reductase dye based two fold dilution method relative to control; assay type: functional; details: BCG str. ATCC 35743, 288 h, read-out: GI; outline: as §3
Bacillus subtilis = assay: Antibacterial activity against Bacillus subtilis NCIM 2079 measured after 12 hrs; assay type: functional; details: NCIM 2079, 12 h; outline: as §2
[19] = system: Mycobacterium tuberculosis; assay: Growth inhibition of Mycobacterium bovis BCG ATCC 35743 at dormant stage at 1.56 ug/ml measured after 12 days by nitrate reductase dye based two fold dilution method relative to control; assay type: functional; details: BCG str. ATCC 35743, 288 h, read-out: GI; outline: as §3
[20] = system: Mycobacterium tuberculosis; assay: Growth inhibition of Mycobacterium tuberculosis H37Ra ATCC 25177 at active stage at 100 ug/ml measured after 8 days by XTT dye based two fold dilution method relative to control; assay type: functional; details: H37Ra ATCC 25177, 192 h, read-out: GI; outline: as §1
[21] = Selectivity index, ratio of GI50 for human A549 cells to MIC for Mycobacterium tuberculosis H37Ra ATCC 25177 at dormant stage; assay type: toxicity, cell-based; details: read-out: Selectivity Index
Outline: (§6)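 SI is the cell-line GI50 divided by the dormant-stage mycobacterial MIC. […] THP-1 macrophages were PMA-differentiated for 24 h.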

[22] = Selectivity index, ratio of GI50 for HUVEC to MIC for Mycobacterium tuberculosis H37Ra ATCC 25177 at dormant stage
[23] = Selectivity index, ratio of GI50 for human PANC1 cells to MIC for Mycobacterium tuberculosis H37Ra ATCC 25177 at dormant stage; assay type: toxicity, cell-based, PANC-1; details: read-out: Selectivity Index; outline: as §6
[24] = system: Mycobacterium tuberculosis; assay: Growth inhibition of Mycobacterium bovis BCG ATCC 35743 at dormant stage measured after 12 days by nitrate reductase dye based two fold dilution method; assay type: functional; details: BCG str. ATCC 35743, 288 h; outline: as §3
[25] = Selectivity index, ratio of GI50 for human HeLa cells to MIC for Mycobacterium tuberculosis H37Ra ATCC 25177 at dormant stage; assay type: toxicity, cell-based; details: read-out: Selectivity Index; outline: as §6

Compound	inhibition of growth at 25 µg/mL [2]	inhibition at 48 h, 100 ug/ml [3]	MIC (Pseudomonas fluorescens)	GI50 at 48 h [4]	inhibition of growth at 10 µg/mL [5]	inhibition at 48 h, 100 ug/ml [6]	MIC (Candida albicans)	GI50 at 48 h [7]	inhibition of growth at 30 µg/mL [8]	inhibition of growth at 100 µg/mL [9]	inhibition of growth at 50 µg/mL [10]	inhibition of growth at 12.5 µg/mL [12]	inhibition of growth at 3.13 µg/mL [14]	MIC [16]	inhibition of growth at 30 µg/mL (Escherichia coli)	inhibition at 48 h, 100 ug/ml [17]	inhibition of growth at 3 µg/mL [18]	MIC (Bacillus subtilis)	inhibition of growth at 1.56 µg/mL [19]	inhibition of growth at 100 µg/mL [20]	also measured
COc1ccc2cc(/C=C3\SC(=S)NC3=O)c(Cl)nc2c1	103%	27.6%	> 30 µg/mL	> 100 µg/mL	27.9%	29.8%	50 µg/mL (≈ 148 µM)	> 100 µg/mL	10.1%	85.2%	100%	98.8%	8.88%	50 µg/mL (≈ 148 µM)	35.5%	31.3%	-7.94%	> 30 µg/mL	-29.2%	96.4%	inhibition of growth at 100 µg/mL [1]: 98.9%; inhibition of growth at 3.13 µg/mL [11]: 91.5%; inhibition of growth at 1.56 µg/mL [13]: -36.6%; inhibition of growth at 0.78 µg/mL [15]: -60.1%
COc1ccc2nc(Cl)c(/C=C3\SC(=S)NC3=O)cc2c1	87.8%	22.2%	> 30 µg/mL	> 100 µg/mL	-14%	24.9%	150 µg/mL (≈ 445 µM)	> 100 µg/mL	-6.75%	91.6%	99%	93.8%	38.4%	100 µg/mL (≈ 297 µM)	61.2%	30.2%	-46.3%	> 30 µg/mL	-28.8%	90.3%	inhibition of growth at 100 µg/mL [1]: 86.3%; selectivity ratio [21]: 20.8; Selectivity Index [22]: 20.8; selectivity ratio [23]: 20.8; IC50 [24]: 2.9 µg/mL (≈ 8.61 µM); IC90 [24]: 6.8 µg/mL (≈ 20.2 µM); inhibition of growth at 3.13 µg/mL [11]: 14.9%; inhibition of growth at 1.56 µg/mL [13]: -39.1%; inhibition of growth at 0.78 µg/mL [15]: -67.9%; selectivity ratio [25]: 20.8
CCOc1ccc2nc(Cl)c(/C=C3\SC(=S)NC3=O)cc2c1	105%	23.9%	> 30 µg/mL	> 100 µg/mL	93.5%	30.1%	125 µg/mL (≈ 356 µM)	> 100 µg/mL	94.5%	105%	99.6%	101%	94.8%	50 µg/mL (≈ 143 µM)	28%	35.1%	91%	28.4 µg/mL (≈ 80.9 µM)	75.5%	111%	inhibition of growth at 100 µg/mL [1]: 96.8%; selectivity ratio [21]: 28.6; Selectivity Index [22]: 28.6; selectivity ratio [23]: 28.6; IC50 [24]: 1.1 µg/mL (≈ 3.14 µM); IC90 [24]: 1.9 µg/mL (≈ 5.42 µM); inhibition of growth at 3.13 µg/mL [11]: 99.4%; inhibition of growth at 1.56 µg/mL [13]: 93.4%; inhibition of growth at 0.78 µg/mL [15]: -51.8%; selectivity ratio [25]: 28.6
O=C(O)CN1C(=O)/C(=C/c2cc3cc(F)ccc3nc2Cl)SC1=S	27.7%	33.7%	> 30 µg/mL	> 100 µg/mL	43.1%	20.8%	50 µg/mL (≈ 131 µM)	> 100 µg/mL	28.2%	119%	99.8%	99.8%	-12.6%	25 µg/mL (≈ 65.3 µM)	-1.67%	14.5%	23.9%	> 30 µg/mL	99.4%	100%	IC50 [24]: > 30 µg/mL; IC90 [24]: > 30 µg/mL
Cc1cccc2cc(/C=C3\SC(=S)N(CC(=O)O)C3=O)c(Cl)nc12	96.8%	15.6%	> 30 µg/mL	> 100 µg/mL	31.6%	5.9%	–	> 100 µg/mL	70%	100%	–	–	-10.2%	150 µg/mL (≈ 396 µM)	-0.186%	25%	22.7%	> 30 µg/mL	–	98.5%	selectivity ratio [21]: 5; Selectivity Index [22]: 5; selectivity ratio [23]: 5; IC50 [24]: > 30 µg/mL; IC90 [24]: > 30 µg/mL; selectivity ratio [25]: 5
